Active and inactive are the calls of the source. The calls are words filed in the database; no cut-off is given here.
Assays:
[1] = biological target: Tyrosine-protein kinase ABL1 (Homo sapiens) (UniProt P00519); test: Inhibition of ABL1 at 1 uM
[2] = test system: MDA-MB-231; test: Cytotoxicity against human MDA231 cells at 10 uM; type: functional, cell-based
[3] = biological target: Ribosomal protein S6 kinase alpha-4 (Homo sapiens) (UniProt O75676); test: Inhibition of RPS6KA4 at 1 uM
[4] = biological target: Insulin-like growth factor 1 receptor (Homo sapiens) (UniProt P08069); test: Inhibition of IGF1R at 1 uM
[5] = biological target: T1, Mitogen-activated protein kinase 12 (Homo sapiens) (UniProt P53778); test: Inhibition of p38-gamma at 1 uM
T1 sequence (whole entry): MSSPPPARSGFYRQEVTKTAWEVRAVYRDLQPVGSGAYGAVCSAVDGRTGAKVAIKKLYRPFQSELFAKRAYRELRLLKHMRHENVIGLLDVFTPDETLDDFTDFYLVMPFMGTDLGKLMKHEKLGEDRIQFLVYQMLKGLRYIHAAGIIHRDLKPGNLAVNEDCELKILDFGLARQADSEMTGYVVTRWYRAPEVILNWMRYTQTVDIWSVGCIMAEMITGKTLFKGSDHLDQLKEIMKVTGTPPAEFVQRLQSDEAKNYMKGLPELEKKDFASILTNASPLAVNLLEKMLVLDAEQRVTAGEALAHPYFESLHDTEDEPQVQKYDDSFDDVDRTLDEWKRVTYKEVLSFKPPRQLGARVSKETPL

[6] = biological target: Tyrosine-protein kinase Lyn (Homo sapiens) (UniProt P07948); test: Inhibition of LYN at 1 uM
Tyrosine-protein kinase Lyn (Homo sapiens), sequence (P07948 2-512 limits assumed): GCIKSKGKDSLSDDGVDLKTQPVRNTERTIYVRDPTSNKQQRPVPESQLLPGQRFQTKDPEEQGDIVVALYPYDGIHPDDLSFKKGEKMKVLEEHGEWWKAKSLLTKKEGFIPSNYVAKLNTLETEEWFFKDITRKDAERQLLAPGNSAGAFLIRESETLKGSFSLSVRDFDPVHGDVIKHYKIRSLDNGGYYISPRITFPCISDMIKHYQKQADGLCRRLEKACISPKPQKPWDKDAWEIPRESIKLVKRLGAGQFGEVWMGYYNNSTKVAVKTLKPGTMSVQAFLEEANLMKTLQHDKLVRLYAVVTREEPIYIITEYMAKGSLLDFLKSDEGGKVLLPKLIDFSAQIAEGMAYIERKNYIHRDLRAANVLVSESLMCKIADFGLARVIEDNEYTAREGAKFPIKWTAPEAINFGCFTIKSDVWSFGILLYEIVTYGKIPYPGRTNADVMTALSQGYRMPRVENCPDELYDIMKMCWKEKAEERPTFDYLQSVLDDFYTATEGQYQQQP

[7] = biological target: T2, Inhibitor of nuclear factor kappa-B kinase subunit epsilon (Homo sapiens) (UniProt Q14164); test: Inhibition of IKKepsilon at 1 uM
T2 sequence (whole entry): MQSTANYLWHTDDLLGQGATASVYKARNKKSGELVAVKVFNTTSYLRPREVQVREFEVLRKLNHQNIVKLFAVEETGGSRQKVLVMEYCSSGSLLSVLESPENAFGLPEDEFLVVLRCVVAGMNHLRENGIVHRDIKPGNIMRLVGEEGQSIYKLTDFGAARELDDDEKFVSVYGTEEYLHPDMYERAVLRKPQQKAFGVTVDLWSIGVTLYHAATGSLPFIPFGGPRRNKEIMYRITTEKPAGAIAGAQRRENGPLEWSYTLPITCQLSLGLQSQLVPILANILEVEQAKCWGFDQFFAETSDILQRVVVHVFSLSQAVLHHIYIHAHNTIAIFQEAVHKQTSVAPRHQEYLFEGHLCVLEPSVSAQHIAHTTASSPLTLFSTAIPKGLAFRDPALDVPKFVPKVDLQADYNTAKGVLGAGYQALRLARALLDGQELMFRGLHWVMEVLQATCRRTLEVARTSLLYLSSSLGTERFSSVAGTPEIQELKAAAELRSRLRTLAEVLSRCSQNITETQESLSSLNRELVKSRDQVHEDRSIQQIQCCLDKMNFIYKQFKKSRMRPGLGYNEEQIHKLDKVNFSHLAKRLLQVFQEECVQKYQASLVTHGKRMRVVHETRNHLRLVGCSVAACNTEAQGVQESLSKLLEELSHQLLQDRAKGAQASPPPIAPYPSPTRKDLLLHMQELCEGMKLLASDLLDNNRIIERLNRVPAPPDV

[8] = Antiproliferative activity against human MDA231 cells after 72 hrs by MTT assay; type: functional, cell-based; details: MDA-MB-231, 72 h
Method in brief: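 MTT read-out on MDA-231 cells. 1×10^3 exponentially growing cells seeded and incubated 24, 48 and 72 h. Medium replaced with 1 mg/mL MTT for 3–4 h at 37 °C.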

[9] = biological target: Protein kinase C alpha type (Homo sapiens, UniProt P17252); test: Inhibition of PKCalpha at 1 uM
[10] = biological target: Hepatocyte growth factor receptor (Homo sapiens) (UniProt P08581); test: Inhibition of MET at 1 uM
Hepatocyte growth factor receptor (Homo sapiens), sequence (P08581 whole entry): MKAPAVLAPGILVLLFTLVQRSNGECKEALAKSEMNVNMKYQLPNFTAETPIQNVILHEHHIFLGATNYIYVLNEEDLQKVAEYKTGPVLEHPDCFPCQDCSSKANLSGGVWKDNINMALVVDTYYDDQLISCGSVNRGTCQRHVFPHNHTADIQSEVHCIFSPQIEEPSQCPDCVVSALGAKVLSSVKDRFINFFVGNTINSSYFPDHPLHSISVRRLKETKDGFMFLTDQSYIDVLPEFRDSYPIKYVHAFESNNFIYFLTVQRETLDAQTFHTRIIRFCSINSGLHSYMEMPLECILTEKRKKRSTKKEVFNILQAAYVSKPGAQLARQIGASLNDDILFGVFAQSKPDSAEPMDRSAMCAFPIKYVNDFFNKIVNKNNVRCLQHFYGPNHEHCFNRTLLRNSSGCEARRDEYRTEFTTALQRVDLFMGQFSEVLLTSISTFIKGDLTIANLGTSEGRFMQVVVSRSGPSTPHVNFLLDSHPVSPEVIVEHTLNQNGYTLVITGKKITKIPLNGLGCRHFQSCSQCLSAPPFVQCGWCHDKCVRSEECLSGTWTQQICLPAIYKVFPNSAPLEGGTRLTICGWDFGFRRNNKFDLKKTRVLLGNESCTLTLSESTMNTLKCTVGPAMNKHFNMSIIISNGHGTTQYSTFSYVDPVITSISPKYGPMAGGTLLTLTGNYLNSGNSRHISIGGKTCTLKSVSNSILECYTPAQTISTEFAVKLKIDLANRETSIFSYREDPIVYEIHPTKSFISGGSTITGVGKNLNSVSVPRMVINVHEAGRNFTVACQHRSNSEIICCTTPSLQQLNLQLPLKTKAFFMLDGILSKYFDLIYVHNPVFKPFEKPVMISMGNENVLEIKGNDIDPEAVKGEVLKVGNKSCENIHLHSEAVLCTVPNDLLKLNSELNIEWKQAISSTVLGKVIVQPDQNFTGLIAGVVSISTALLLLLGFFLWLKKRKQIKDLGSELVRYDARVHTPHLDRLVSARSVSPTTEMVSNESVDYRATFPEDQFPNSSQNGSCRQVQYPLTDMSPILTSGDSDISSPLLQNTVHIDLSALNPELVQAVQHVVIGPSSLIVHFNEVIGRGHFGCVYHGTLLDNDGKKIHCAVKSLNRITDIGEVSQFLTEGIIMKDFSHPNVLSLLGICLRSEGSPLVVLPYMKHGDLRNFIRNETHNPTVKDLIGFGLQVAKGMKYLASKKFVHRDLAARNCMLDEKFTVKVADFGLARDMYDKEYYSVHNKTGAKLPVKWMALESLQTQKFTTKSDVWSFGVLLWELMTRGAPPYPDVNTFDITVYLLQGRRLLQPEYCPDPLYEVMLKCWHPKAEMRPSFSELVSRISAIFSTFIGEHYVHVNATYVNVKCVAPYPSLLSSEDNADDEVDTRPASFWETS

[11] = […] in human MDA231 cells assessed as inhibition of cell migration at 10 uM after 12 to 24 hrs by wound healing migration assay relative to control; type: functional; details: MDA-MB-231
Method in brief: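 MDA-231 cells grown on coverslips for 24 h, wounded by scraping with a micropipette tip, washed, then incubated in fresh medium at 37 °C with or without compound (10 μM final). Wound areas photographed at 12 and 24 h, remaining area measured, DMSO control set to 0% inhibition. Mean ± SD of five independent experiments.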

[12] = biological target: Tyrosine-protein kinase Fyn (Homo sapiens) (UniProt P06241); test: Inhibition of FYN at 1 uM
[13] = biological target: Vascular endothelial growth factor receptor 2 (Homo sapiens) (UniProt P35968); test: Inhibition of VEGFR2 at 1 uM
[14] = biological target: Serine/threonine-protein kinase PAK 1 (Homo sapiens) (UniProt Q13153); test: Inhibition of PAK1 at 1 uM
Serine/threonine-protein kinase PAK 1 (Homo sapiens), sequence (Q13153 whole entry): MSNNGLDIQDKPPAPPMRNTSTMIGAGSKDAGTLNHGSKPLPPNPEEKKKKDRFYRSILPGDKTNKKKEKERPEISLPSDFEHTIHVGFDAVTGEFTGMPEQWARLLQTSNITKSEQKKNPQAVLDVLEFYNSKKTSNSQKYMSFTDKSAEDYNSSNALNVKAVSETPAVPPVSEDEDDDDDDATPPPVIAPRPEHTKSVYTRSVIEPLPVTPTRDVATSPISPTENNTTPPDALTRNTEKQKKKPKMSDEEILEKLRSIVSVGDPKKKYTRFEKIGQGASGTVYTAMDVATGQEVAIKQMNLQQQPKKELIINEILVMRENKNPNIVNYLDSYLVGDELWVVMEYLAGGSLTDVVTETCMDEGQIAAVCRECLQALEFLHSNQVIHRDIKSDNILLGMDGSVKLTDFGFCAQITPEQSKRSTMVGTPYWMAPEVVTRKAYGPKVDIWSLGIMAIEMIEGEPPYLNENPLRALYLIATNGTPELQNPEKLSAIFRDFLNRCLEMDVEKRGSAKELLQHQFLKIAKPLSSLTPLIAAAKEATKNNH

[15] = test system: MDA231; test: Inhibition of lipoxygenase in human MDA231 cells; type: cell-based
[16] = biological target: Epidermal growth factor receptor (Homo sapiens) (UniProt P00533); test: Inhibition of EGFR at 1 uM
[17] = biological target: Epithelial discoidin domain-containing receptor 1 (Homo sapiens) (UniProt Q08345); test: Inhibition of DDR1 at 1 uM
[18] = biological target: BDNF/NT-3 growth factors receptor (Homo sapiens) (UniProt Q16620); test: Inhibition of TRKB at 1 uM
BDNF/NT-3 growth factors receptor (Homo sapiens), sequence (Q16620 32-822 limits assumed): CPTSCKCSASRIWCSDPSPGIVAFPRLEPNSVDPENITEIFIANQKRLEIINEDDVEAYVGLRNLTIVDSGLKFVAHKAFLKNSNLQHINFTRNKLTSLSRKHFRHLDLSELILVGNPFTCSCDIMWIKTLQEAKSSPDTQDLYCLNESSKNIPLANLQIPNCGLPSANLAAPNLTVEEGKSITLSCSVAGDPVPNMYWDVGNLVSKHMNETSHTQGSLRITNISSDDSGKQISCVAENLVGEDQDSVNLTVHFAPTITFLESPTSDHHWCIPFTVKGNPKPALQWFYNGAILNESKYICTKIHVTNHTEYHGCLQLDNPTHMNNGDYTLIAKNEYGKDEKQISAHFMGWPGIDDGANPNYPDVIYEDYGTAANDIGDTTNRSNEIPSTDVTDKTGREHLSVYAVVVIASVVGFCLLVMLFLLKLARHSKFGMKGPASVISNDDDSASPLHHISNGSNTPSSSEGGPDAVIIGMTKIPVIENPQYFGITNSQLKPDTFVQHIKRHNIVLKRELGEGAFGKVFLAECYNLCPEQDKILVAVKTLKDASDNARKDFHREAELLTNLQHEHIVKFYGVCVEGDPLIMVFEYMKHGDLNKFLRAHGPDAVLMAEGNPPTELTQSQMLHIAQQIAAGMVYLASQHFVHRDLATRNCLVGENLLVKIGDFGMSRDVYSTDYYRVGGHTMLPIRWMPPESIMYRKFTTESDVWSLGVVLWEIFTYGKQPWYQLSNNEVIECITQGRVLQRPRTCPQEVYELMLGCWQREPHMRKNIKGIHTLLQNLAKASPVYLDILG

[19] = biological target: Tyrosine-protein kinase Yes (Homo sapiens) (UniProt P07947); test: Inhibition of YES1 at 1 uM
Tyrosine-protein kinase Yes (Homo sapiens), sequence (P07947 2-543 limits assumed): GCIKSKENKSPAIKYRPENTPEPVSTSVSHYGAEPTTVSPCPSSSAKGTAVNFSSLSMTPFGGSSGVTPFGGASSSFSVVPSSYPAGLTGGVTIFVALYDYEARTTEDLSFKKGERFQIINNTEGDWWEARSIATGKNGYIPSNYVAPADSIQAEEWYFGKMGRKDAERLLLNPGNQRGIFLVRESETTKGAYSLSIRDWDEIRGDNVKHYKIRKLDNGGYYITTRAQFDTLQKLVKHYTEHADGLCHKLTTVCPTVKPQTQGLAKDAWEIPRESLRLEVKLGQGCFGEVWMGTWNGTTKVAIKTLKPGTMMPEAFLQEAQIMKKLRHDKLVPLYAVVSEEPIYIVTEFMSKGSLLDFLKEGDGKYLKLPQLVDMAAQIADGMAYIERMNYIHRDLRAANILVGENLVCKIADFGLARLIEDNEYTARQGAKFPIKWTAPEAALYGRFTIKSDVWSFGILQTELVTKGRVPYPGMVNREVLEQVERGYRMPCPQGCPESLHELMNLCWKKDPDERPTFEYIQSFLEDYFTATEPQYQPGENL

[20] = biological target: Aurora kinase B (Homo sapiens) (UniProt Q96GD4); test: Inhibition of Aurora B at 1 uM
Aurora kinase B (Homo sapiens), sequence (Q96GD4 whole entry): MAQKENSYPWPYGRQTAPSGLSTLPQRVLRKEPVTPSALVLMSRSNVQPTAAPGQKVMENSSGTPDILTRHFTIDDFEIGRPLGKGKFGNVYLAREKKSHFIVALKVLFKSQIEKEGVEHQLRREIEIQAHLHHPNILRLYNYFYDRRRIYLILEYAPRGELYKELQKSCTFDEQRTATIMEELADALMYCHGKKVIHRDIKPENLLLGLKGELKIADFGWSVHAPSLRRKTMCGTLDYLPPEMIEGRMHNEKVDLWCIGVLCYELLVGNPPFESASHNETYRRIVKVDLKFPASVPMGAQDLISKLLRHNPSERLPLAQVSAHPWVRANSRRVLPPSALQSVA

Ribosomal protein S6 kinase alpha-4 (Homo sapiens), sequence (O75676 whole entry, looked up): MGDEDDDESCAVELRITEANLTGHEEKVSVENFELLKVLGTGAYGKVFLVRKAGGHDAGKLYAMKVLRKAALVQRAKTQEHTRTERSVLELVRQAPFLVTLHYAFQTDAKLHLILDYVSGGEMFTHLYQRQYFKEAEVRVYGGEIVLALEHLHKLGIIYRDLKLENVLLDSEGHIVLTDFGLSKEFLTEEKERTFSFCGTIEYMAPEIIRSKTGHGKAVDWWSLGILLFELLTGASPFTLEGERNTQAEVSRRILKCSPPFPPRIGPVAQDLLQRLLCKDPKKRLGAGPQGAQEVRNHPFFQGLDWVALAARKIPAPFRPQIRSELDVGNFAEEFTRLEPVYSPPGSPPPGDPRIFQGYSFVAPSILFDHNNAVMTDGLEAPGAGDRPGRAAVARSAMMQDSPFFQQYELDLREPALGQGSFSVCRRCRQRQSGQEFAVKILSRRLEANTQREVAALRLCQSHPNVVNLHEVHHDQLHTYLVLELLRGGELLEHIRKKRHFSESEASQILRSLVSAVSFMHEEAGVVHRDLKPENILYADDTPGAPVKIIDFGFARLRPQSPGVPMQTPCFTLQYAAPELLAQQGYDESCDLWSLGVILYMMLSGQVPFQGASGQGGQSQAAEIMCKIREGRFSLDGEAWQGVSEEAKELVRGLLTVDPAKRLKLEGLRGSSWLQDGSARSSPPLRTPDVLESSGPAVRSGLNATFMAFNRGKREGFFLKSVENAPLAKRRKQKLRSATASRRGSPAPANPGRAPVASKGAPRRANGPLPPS

Row | SMILES | inhibition [1] [%] | Activity [2] | inhibition [3] [%] | inhibition [4] [%] | inhibition [5] [%] | inhibition [6] [%] | inhibition [7] [%] | IC50 [8] [µM] | inhibition [9] [%] | inhibition [10] [%] | inhibition at 10 µM [11] [%] | inhibition [12] [%] | inhibition [13] [%] | inhibition [14] [%] | inhibition [15] | inhibition [16] [%] | inhibition [17] [%] | inhibition [18] [%] | inhibition [19] [%] | inhibition [20] [%]
1 | O=C(CCCn1[se]c2ccccc2c1=O)N[C@@H]1O[C@H](CO)[C@@H](O)[C@H](O)[C@H]1O | 0 | inactive | 0 | 0 | 0 | 0 | 0 | 20.4 | 74 | 0 | 50 | 0 | 0 | 0 | inactive | 0 | 0 | 0 | 0 | 0
2 | CC(=O)OC[C@H]1O[C@@H](O[C@H]2[C@H](OC(C)=O)[C@@H](OC(C)=O)[C@H](n3[se]c4ccccc4c3=O)O[C@@H]2COC(C)=O)[C@H](OC(C)=O)[C@@H](OC(C)=O)[C@H]1OC(C)=O | 0 | inactive | 0 | 1 | 0 | 0 | 0 | – | 95 | 0 | 50 | 0 | 0 | 0 | inactive | 0 | 0 | 0 | 0 | 0
3 | CC(=O)OC[C@H]1O[C@@H](NC(=O)CCCn2[se]c3ccccc3c2=O)[C@H](OC(C)=O)[C@@H](OC(C)=O)[C@@H]1OC(C)=O | 0 | inactive | 0 | 0 | 0 | 0 | 0 | 18.9 | 77 | 0 | 50 | 0 | 0 | 0 | inactive | 0 | 0 | 0 | 0 | 0
4 | O=c1c2ccccc2[se]n1-c1ccccc1 [EBSELEN] | 0 | – | 0 | 0 | 0 | 0 | 0 | 42.3 | 25 | 0 | – | 0 | 0 | 0 | – | 0 | 0 | 0 | 0 | 0

Source: ChEMBL document CHEMBL1938284, “Synthesis and biological activity of novel organoselenium derivatives targeting multiple kinases and capable of inhibiting cancer progression to metastases” (Eur J Med Chem, 2012)
